The source of these data is ChEMBL document CHEMBL3259597 (J Med Chem, 2014).

As a reminder, the logD is lipophilicity at a set pH, counting ionised and neutral species. As usually defined, the clearance is the volume of plasma or blood freed of the substance per unit of time. Higher therefore signals a high capacity for elimination. For orientation: half-life means the time in which the quantity being followed falls by half. What is called AUC is concentration integrated over time. What is called bioavailability is the share of a dose that reaches the circulation, judged against a reference dose that is usually intravenous. Low readings indicate little systemic uptake, high ones much systemic uptake.

Data set [1] in a line: Lipophilicity, log D of the compound by octanol/buffer shake flask method. The format is physicochemical.
Data set [2] is described as follows: Intrinsic clearance in human liver microsomes. The format is ADME. To be noted: read-out: CLH. On the technique in general: Liver microsomes are a subcellular fraction often used to study metabolism.
Data set [3] in a line: Clearance in rat at 1 mg/kg, iv. It is filed as ADME, organism-based. The arrangement: dose 1 mg/kg, route intravenous. The following applies: in vivo. The essentials: (§1)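 Rat pharmacokinetics after a single IV dose of 1 mg/kg and an oral dose of 5 mg/kg. Reported parameters are AUC, t1/2, clearance, Vss and oral bioavailability.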
Data set [4] can be described thus: Half life in rat at 1 mg/kg, iv. The arrangement: dose 1 mg/kg, route intravenous. The following applies: in vivo. It is filed as ADME, organism-based. In short, it runs like this:
as §1

Data set [5] is described as follows: AUC in Sprague-Dawley rat at 3 mg/kg, po. The format is ADME, organism-based. The arrangement: dose 3 mg/kg, route oral. The following applies: plasma. The essentials:
(§2)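 Male Sprague-Dawley rats, about 11 weeks old (300−400 g), singly housed with chow and water ad libitum. […] Urine was collected overnight predose and at 0−2, 2−4 and 4−7 h postdose for Na+ and K+, normalised to creatinine. Plasma drug was measured by LC-MS.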

Data set [6] can be described thus: AUC in rat at 5 mg/kg, po. It is filed as ADME, organism-based. The arrangement: dose 5 mg/kg, route oral. The following applies: plasma. In short, it runs like this: as §1
Data set [7] can be described thus: Volume of distribution at steady state in rat at 1 mg/kg, iv. The arrangement: dose 1 mg/kg, route intravenous. It is filed as ADME, organism-based. To be noted: in vivo, read-out: Vdss. In short, it runs like this: as §1
The nature of data set [8]: AUC in Sprague-Dawley rat at 30 mg/kg, po. The format is ADME, organism-based. The arrangement: dose 30 mg/kg, route oral. To be noted: plasma. In short, it runs like this: as §2
A short description of data set [9]: Oral bioavailability in rat at 5 mg/kg. The format is ADME, organism-based. To be noted: in vivo. The essentials:
as §1

A short description of data set [10]: AUC in Sprague-Dawley rat at 10 mg/kg, po. The arrangement: dose 10 mg/kg, route oral. The format is ADME, organism-based. The following applies: plasma. In short, it runs like this:
as §2

The nature of data set [11]: AUC in rat at 1 mg/kg, iv. It is filed as ADME, organism-based. The arrangement: dose 1 mg/kg, route intravenous. To be noted: plasma. In short, it runs like this: as §1

For `COc1nc(C2=NN(c3ccc(C#N)c(C)c3)[C@@H](C3CCCC3)C2)ccc1C(=O)NS(C)(=O)=O`, the logD in data set [1] amounted to 2.3. In data set [2], the microsomal CLint amounted to 175 µL/min/mg.
`CNC(=O)c1ccc(C2=NN(c3ccc(C#N)c(C)c3)[C@@H](C3CCCC3)C2)nc1OC` had a logD in data set [1] of 4.4.
Consider `CCOc1cc(C2=NN(c3ccc(C#N)c(Cl)c3)[C@@H](C3CCCC3)C2)ccc1C(=O)O`, for which the logD in [1] is 2.6.
`N#Cc1ccc(N2N=C3c4ccc(C(=O)O)cc4CC[C@@H]3[C@@H]2C2CCCC2)cc1Cl` [PF-03882845] gave a logD in data set [1] of 3.5.
Molecule `COc1nc(C2=NN(c3ccc(C#N)c(C)n3)[C@@H](C3CCCC3)C2)ccc1C(=O)N(C)C` displayed a logD in data set [1] of 4.1.
In the case of `COc1nc(C2=NN(c3ccc(C#N)c(Cl)c3)[C@@H](C3CCCC3)C2)ccc1C(=O)O`, the logD in data set [1] is 2.3.
Molecule `COc1nc(C2=NN(c3ccc(C#N)c(C)c3)[C@H](C3CCCC3)C2)ccc1C(=O)O` gave a log distribution coefficient (logD) in data set [1] of 2.2.
With `CNC(=O)c1ccc(C2=NN(c3ccc(C#N)c(C)n3)[C@@H](C3CCCC3)C2)nc1OC`, the logD in data set [1] was determined as 3.2.
Take `COc1nc(C2=NN(c3ccc(C#N)c(C)n3)[C@@H](C3CCCC3)C2)ccc1C(=O)O`: the logD in data set [1] was determined as 2.
The same measure, in the same setting: for `COc1nc(C2=NN(c3ccc(C#N)c(C)n3)[C@@H](C3CCCC3)C2)ccc1C(=O)NS(C)(=O)=O` the value was 1.9.
`COc1nc(C2=NN(c3ccc(C#N)c(C)c3)[C@@H](C3CCCC3)C2)ccc1C(=O)O` registered a log distribution coefficient (logD) in data set [1] of 2.2. For the same molecule, in [3], the clearance worked out at 33 mL/min/kg. In addition, the half-life in data set [4] was 2.3 h. Moreover, the exposure (AUC) in [5] was determined as 1170 ng·h/mL; in [6], 1320 ng·h/mL; in data set [8] it was 33600 ng·h/mL; in data set [10] it was 9240 ng·h/mL; in data set [11] it was 494 ng·h/mL. Further, in [7], the Vd was determined as 3.1 L/kg. Besides, the bioavailability in data set [9] worked out at 54%. For the same molecule, the microsomal CLint in data set [2] is less than 14 µL/min/mg.
In [1], `COc1nc(C2=NN(c3ccc(C#N)c(C)n3)[C@@H](C(C)C)C2)ccc1C(=O)O` showed a logD of 1.6.
The same measure, in the same setting: in the case of `COc1nc(C2=NN(c3ccc(C#N)c(C)c3)[C@@H](C3CCCC3)C2)ccc1C(=O)N(C)C` it was 3.5; in that of `COc1cc(C2=NN(c3ccc(C#N)c(Cl)c3)[C@@H](C3CCCC3)C2)ccc1C(=O)O`, 2.1.
Take `Cc1nc(N2N=C(c3ccc(C(=O)O)cc3)C[C@@H]2C2CCCC2)ccc1C#N`: the log distribution coefficient (logD) in data set [1] came out at 2.6.
Turning to `CCOc1nc(C2=NN(c3ccc(C#N)c(C)c3)[C@@H](C3CCCC3)C2)ccc1C(=O)O`, the logD in data set [1] was found to be 3.
On the same count and under the same terms, for `CCOc1cc(C2=NN(c3ccc(C#N)c(C)c3)[C@@H](C3CCCC3)C2)ccc1C(=O)O` the value was 2.7; for `COc1nc(C2=NN(c3ccc(C#N)c(C)n3)[C@@H](C3CCCC3)C2)ccc1C(N)=O`, 3.4.
`COc1nc(C2=NN(c3ccc(C#N)c(C)c3)[C@@H](C3CCCC3)C2)ccc1C(N)=O` showed a pH-dependent lipophilicity (logD) in data set [1] of 3.8.
The same measure, in the same setting: in the case of `COc1cc(C2=NN(c3ccc(C#N)c(C)c3)[C@@H](C3CCCC3)C2)ccc1C(=O)O` it was 2.2.
Regarding `COc1nc(C2=NN(c3ccc(C#N)c(C)c3)[C@@H](C3CCCC3)C2)ccc1C(=O)Nc1nnn[nH]1`, in [1], the pH-dependent lipophilicity (logD) is 3.2.
Still for that read-out and setting: in the case of `COc1cc(C2=NN(c3ccc(C#N)c(C)n3)[C@@H](C3CCCC3)C2)ccc1C(=O)O` it was 1.7.
